NCF1 inh = p47phox/p22phox peptide binding inhibitors, primary screen, biochemical, uHTS, NADPH oxidase regulatory subunit; Neutrophil cytosol factor 1 (Homo sapiens), P14598; fluorescence polarization, 2 h; inhibition, % at 24.7 µM; 220,000 compounds, 0.53% hits; AID 1274, 2008;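 note: 0% = p47phox with labelled peptide and 100% = labelled peptide alone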
eIF4E 4G PPI = eIF4E–eIF4G protein interaction inhibitors, primary screen, biochemical, uHTS, TR-FRET, eIF4GI fragment; Eukaryotic translation initiation factor 4E (Mus musculus) + Eukaryotic translation …; inhibition, % at 21.7 µM; 220,000 compounds, 0.37% hits; TR-FRET eIF4E-eIF4GI(517-606) binding, 2 h;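 note: 0% = full FRET control wells and 100% = background wells lacking eIF4GI fragment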
14-3-3 Bad PPI = inhibitors of 14-3-3 zeta/Bad binding, primary screen, biochemical, TR-FRET, bovine 14-3-3 zeta. 14-3-3 protein zeta/delta (Bos taurus), P63103. inhibition, % at 21.7 µM. AID 781, 2007. 220,000 compounds, 0.71% hits. TR-FRET 14-3-3zeta/Dy647-pBad peptide displacement, 1 h;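 active = inhibition above about 70%, limit read from the data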;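 note: 0% = full 14-3-3 plus peptide FRET controls and 100% = background without 14-3-3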
RBBP9 inhibitor = human RBBP9 inhibitors, primary screen, biochemical, fluorescence polarization, FP-Rh probe, HTS. inhibition, % at 7.94 µM. 220,000 compounds, 0.2% hits. recombinant RBBP9;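 active = inhibition above the campaign mean of all tested compounds plus 3 SD, cut at about 14% in these data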;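 note: plate controls were DMSO wells with RBBP9 for no effect and wells lacking RBBP9 protein for full effect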
Target sequence (O75884 whole entry, looked up): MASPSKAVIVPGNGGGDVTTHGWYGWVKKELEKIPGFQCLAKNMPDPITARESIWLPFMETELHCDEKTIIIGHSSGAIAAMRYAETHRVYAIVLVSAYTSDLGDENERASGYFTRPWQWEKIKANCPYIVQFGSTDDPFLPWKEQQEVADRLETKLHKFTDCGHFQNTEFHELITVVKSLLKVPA
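Assay system: recombinant human RBBP9; Reagent: Serine-hydrolase probe FP-Rh, 375 nM pre-mixing; Doses: 7.94 µM single dose, 0.794% DMSO; Incubation: 30 min then 45 min, 25 °C; Detection: fluorescence polarization (mP), excitation 525 nm, emission 598 nm; Evaluation: percent inhibition from mP, scaled between DMSO and no-protein wells.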
WT yeast gro inh = growth inhibition of WT strain, primary screen, mitochondrial fusion inhibitor project, WT and mutant strains, chemical genetic | mitochondrial fusion phenotypic screen | inhibition, % at 10 µM | 190,000 compounds, 2.1% hits | AID 1362, 2008; in the data active = inhibition above about 58%; tested in S. cerevisiae
EBV gp42 block = Epstein-Barr virus gp42 inhibitors, primary screen, biochemical, uHTS, fluorescence polarization. inhibition, % (tested at 21.74 µM). Fluorescence polarization binding assay, mP read-out. 220,000 compounds, 0.42% hits. Glycoprotein 42 (Epstein-Barr virus (strain AG876)), Q1HVG2; in the data active = inhibition above about 50%
Target sequence (Q1HVG2 whole entry, looked up): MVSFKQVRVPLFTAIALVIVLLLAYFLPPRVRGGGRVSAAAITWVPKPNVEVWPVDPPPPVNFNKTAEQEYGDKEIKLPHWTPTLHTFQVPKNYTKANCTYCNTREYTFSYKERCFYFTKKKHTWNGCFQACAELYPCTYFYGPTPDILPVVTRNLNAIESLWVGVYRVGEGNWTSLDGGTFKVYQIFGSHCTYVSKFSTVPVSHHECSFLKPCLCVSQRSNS
Active calls of the source: *; . = no result shown; [ ] = another dose, or the depositor's remark. In the library only some 3.7% were active in any assay of this set; here they are far more common.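 Rule for the calls, unless noted: active = inhibition above about 30% (limit read from the data); inactive = the rest.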

SMILES | NCF1 inh | eIF4E 4G PPI | 14-3-3 Bad PPI | RBBP9 inhibitor | WT yeast gro inh | EBV gp42 block
CCOC(=O)c1sc2nc(CSc3ccccc3)nc(N3CCCN(C)CC3)c2c1C | -10 | 4 | 53 | -5 | 93* | -9
O=C(CCS(=O)(=O)c1ccc(Br)s1)Nc1ccccc1Br | -3 | 4 | -7 | 0 | 10 | -4
Cc1ccc2cc3c(N)c4c(C)ccc(C)c4nc3nc2c1 | 31* | 4 | -9 | -6 | 33 | 148*
COc1cccc(NC(=O)Nc2ccncc2)c1 | 0 | -2 | -5 | -6 | 2 | -5
Cc1ccn2cc(CSc3ccccc3)nc2c1 | -1 | 4 | -9 | -2 | 60* | 8
CC1CCCCN1c1cc(C#N)c(C#N)cc1[N+](=O)[O-] (stereo not drawn) | 2 | 4 | -4 | -8 | -4 | 4
CCn1cc(C(=O)N2CCc3ccccc32)c(=O)c2cc(S(=O)(=O)N(C)C3CCCCC3)ccc21 | -12 | -4 | 6 | -10 | 83* | 13
CC1=C(C)/C(=N\OS(=O)(=O)c2ccccc2)C=CC1=O | -1 | -3 | 11 | 3 | 80* | -16
CCn1cc(C(=O)NCc2ccccn2)c(=O)c2cc(S(=O)(=O)N3CCCCC3)ccc21 | 18 | 5 | 17 | -1 | -2 | 111*
O=C(Cn1nc(-c2ccccc2Cl)ccc1=O)Nc1ccc(Br)cc1 | -154 | 1 | -1 | -7 | 48 | -28
C/C=C/C(=O)OCC(=O)Nc1ccc(SC(F)F)cc1 | -1 | 2 | 2 | -1 | -14 | 3
CCN1C(=O)/C(=C/c2nc3ccccc3c(=O)[nH]2)c2ccccc21 | 39* | 0 | 40 | -4 | -2 | 7
CCCNC(=O)Cn1c(=O)/c(=C\c2ccc(-c3ccc([N+](=O)[O-])cc3)o2)s/c1=C\C(=O)C(C)(C)C | -32 | -7 | -17 | -3 | 8 | -138
COc1ccc(Cc2nc(C(=O)NCc3ccccc3OC)cs2)cc1 | 31* | 4 | 14 | 3 | 4 | -1
O=c1cc(-c2ccccc2Cl)oc2ccc([N+](=O)[O-])c(O)c12 | -7 | -2 | -7 | -9 | 64* | 9
CCOC(=O)CN(C)C(=O)CCc1nnc(-c2ccsc2)o1 | 3 | 0 | -7 | -4 | 59* | -9
COc1ccc(OC)c(-c2c3cc(O)c(=O)cc-3oc3cc(O)c(O)cc23)c1 | -246 | 51*[fluorescence artefact?] | 75*[fluorescence artefact?] | -17 | 58* | 168*
COC1=CC(=O)CC(C)C12Oc1c(Cl)c(OC)cc(OC)c1C2=O (stereo not drawn) | -6 | 4 | 77* | -8 | -1 | 1
CCOC(=O)C1=C(O)/C(=C\c2cc(C)n(-c3ccc(F)cc3)c2C)N=C1C | -85 | -3 | 3 | 0 | -6 | 24
CC(=O)Nc1cc(C(=O)OC(C(=O)c2ccccc2)c2ccccc2)ccc1C (stereo not drawn) | 49* | 5 | 12 | -3 | -12 | 8
O=C(CN1CCCCC1)Nc1ccccc1NC(=O)CN1CCCCC1 | -20 | -4 | 0 | -6 | -4 | 10
COc1ccc(/C=N/NC(=O)c2ccoc2C)cc1COc1c(C)cccc1C | -10 | 0 | -7 | -12 | 88* | 10
CCOC(=O)c1[nH]cnc1N=Nc1c(O)ccc2ccccc12 | -138 | 8 | -6 | -6 | 26 | 56*
CC(=O)c1ccc(N2Cc3ccccc3C2=NC(=O)c2cccs2)cc1 | 38* | 13 | 27 | -10 | 2 | -8
N#CC1=C(N)NC(SCC(=O)c2ccc(Br)cc2)=C(C#N)C12CCCCC2 | -32 | 1 | -7 | -8 | 78* | -1
SMILES | NCF1 inh | eIF4E 4G PPI | 14-3-3 Bad PPI | RBBP9 inhibitor | WT yeast gro inh | EBV gp42 block
Cc1cc2cc3c(cc2nc1SCC(=O)OC(C)C)OCCO3 | -4 | 6 | 91*[fluorescence artefact?] | -5 | -8 | -24
O=C(Nc1cccc(S(=O)(=O)N2CCCCC2)c1)c1ccc2ccccc2n1 | -32 | 2 | 0 | -7 | 21 | -18
O=c1nc2ccccc2c2n1CC(CN1CCN(C(c3ccccc3)c3ccccc3)CC1)N2 (stereo not drawn) | -16 | 0 | -10 | -1 | 36 | -3
CC(=O)N1CCc2cc(C(=O)CN3CCCCC3)ccc21 | -1 | 0 | -7 | -4 | -10 | 10
CC(C)c1ccc(S(=O)(=O)Nc2ccc(SC(F)F)cc2)cc1 | -5 | -2 | -5 | -5 | 85* | 9
O=C(NCc1nnc(SCc2ccc(C(F)(F)F)cc2)n1-c1ccccc1)C12CC3CC(CC(C3)C1)C2 | -38 | 10 | -4 | -5 | 72* | -9
CC1CN(S(=O)(=O)c2ccc(C(=O)Nc3ccc(S(=O)(=O)Nc4ncccn4)cc3)cc2)CC(C)O1 (stereo not drawn) | -4 | -1 | 12 | -8 | -1 | -14
S=C(NCCc1ccccc1)N1CCN(C(c2ccccc2)c2ccccc2)CC1 | -7 | -1 | -10 | -16 | 27 | 3
CN(Cc1ccccc1)C(=O)C1CCN(Cc2ccc(F)cc2)CC1 | -5 | 3 | 23 | 1 | -2 | -24
Fc1ccccc1COc1ccc(Br)cc1CNCc1cccnc1 | 6 | 3 | 37 | -7 | 37 | 6
Cc1cc(C)c2c(n1)sc1c(N3CCN(CCO)CC3)ncnc12 | -4 | -1 | -2 | -6 | 1 | -12
CC(C)Nc1nnc(SC(C)C(=O)NCc2ccc3c(c2)OCO3)s1 (stereo not drawn) | 4 | 1 | -2 | 1 | -12 | -15
CCCCCCCCn1cnc2c(N)c(C)c(C)cc21 | -5 | 9 | -5 | -2 | 59* | -15
N/C(Cn1cncn1)=N\OC(=O)c1ccc(Cl)cc1Cl | 22 | 3 | -17 | -7 | -14 | -4
CCOC(=O)c1c(NC(=O)c2cc(-c3ccc(Cl)s3)nc3ccccc23)sc(C(N)=O)c1C | 25 | 16 | 72*[fluorescence artefact?] | -7 | 1 | 36
Cn1cc(Cl)c(C(=O)Nc2nc3ccc([N+](=O)[O-])cc3s2)n1 | -3 | -7 | 52 | -11 | 5 | 67*
N/C(=N\OC(=O)C12CC3CC(CC(C3)C1)C2)c1ccccc1 | 1 | 3 | -7 | -5 | 87* | -18
N/C(Cc1ccc([N+](=O)[O-])cc1)=N\OC(=O)c1ccc2ccccc2c1 | -5 | -17 | 9 | -1 | 81* | -7
COC(=O)c1[nH]c2cccc(Cl)c2c1NC(=O)CN(C)C1CCCCC1 | -18 | 4 | -11 | -4 | 61* | -12

Screening results: PubChem BioAssay, several laboratories
